The test system of assay [1] is A549. Put plainly: Cytotoxicity against human A549 cells after 48 hrs by MTT assay. The note with it: A549, 48 h. Format: functional, cell-based. Summed up:
(§1)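 A549 human NSCLC cells kept in MEM with 10% FBS, penicillin/streptomycin and amphotericin B at 37 °C under humidified 5% CO2. Seeded at 1x10⁴ cells/well and left 24 h, then exposed to a range of concentrations for 48 h or 72 h at 37 °C. MTT (1 mg/mL) added for 4 h, formazan dissolved in DMSO, absorbance read at 540 nm. IC50 taken against untreated controls by log(compound) vs normalized response (variable slope) fit, with 95% CI.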
(In general: Tetrazolium assays rely on reduction of a dye to a coloured formazan, in cell work by metabolically active cells.)

Assay [2] concerns A549. Description: Cytotoxicity against human A549 cells after 72 hrs by MTT assay. Type of assay: functional, cell-based. To be noted: A549, 72 h. Summed up: as §1
Assay [3] concerns A549. Description: Ratio of IC50 for human A549 cells after 48 hrs to IC50 for human A549 cells after 72 hrs. Format: functional. In outline: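 Ratio of the 48 h to the 72 h IC50 in A549 cells. Both IC50s come from the MTT assay (1x10⁴ cells/well, 24 h attachment, then 48 h or 72 h compound exposure). Each was fitted by log(compound) vs normalized response nonlinear regression (variable slope), relative to untreated controls.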

pIC50: −log10 of the molar value.

With `CC(=O)OC(C)(C)CCC(=O)[C@](C)(O)[C@H]1[C@H](O)C[C@@]2(C)[C@@H]3CC=C4[C@@H](C=CC(=O)C4(C)C)[C@]3(C)C(=O)C[C@]12C`, the pIC50 (commonly −log10 of the IC50, conventionally taken in molar units) in the assay with A549 [1] was 4.06; in the assay on A549 [2], 4.11. Besides, the “Ratio IC50” value in the assay on A549 [3] came to 1.1.
On to `CC(=O)OC(C)(C)/C=C/C(=O)[C@](C)(O)[C@H]1[C@H](O)C[C@@]2(C)[C@@H]3CC=C4[C@H](C[C@H](O)C(=O)C4(C)C)[C@]3(C)C(=O)C[C@]12C` [CUCURBITACIN B], for which the pIC50 is 6.89 in the assay with A549 [1] and 7.40 with A549 [2]. The “Ratio IC50” value with A549 [3] worked out at 3.3.
As for `CC(=O)OC(C)(C)/C=C/C(=O)[C@](C)(O)[C@H]1[C@H](O)C[C@@]2(C)[C@@H]3CC=C4[C@@H](C=C(N)C(=O)C4(C)C)[C@]3(C)C(=O)C[C@]12C`, the pIC50 with A549 [1] is 6.38; with A549 [2], 6.92. For the same molecule, the “Ratio IC50” value with A549 [3] amounted to 3.5.
For `CC(=O)OC(C)(C)/C=C/C(=O)[C@](C)(O)[C@H]1[C@H](O)C[C@@]2(C)[C@@H]3CC=C4[C@@H](C[C@H](Br)C(=O)C4(C)C)[C@]3(C)C(=O)C[C@]12C`, in that order: 5.88, 6.92 and 11.1.
Consider `CC(=O)O[C@H]1C(=O)[C@@]2(C)[C@H]([C@H](OC(=O)c3ccccc3)[C@]3(O)C[C@H](OC(=O)[C@H](O)[C@@H](NC(=O)c4ccccc4)c4ccccc4)C(C)=C1C3(C)C)[C@]1(OC(C)=O)CO[C@@H]1C[C@@H]2O` [PACLITAXEL], for which the pIC50 with A549 [1] was 5.94; with A549 [2] it was 6.72. Moreover, the “Ratio IC50” value with A549 [3] was 6.1.
Take `CC(=O)OC(C)(C)CCC(=O)[C@](C)(O)[C@H]1C(=O)C[C@@]2(C)[C@@H]3CC=C4[C@@H](C[C@H](O)C(=O)C4(C)C)[C@]3(C)C(=O)C[C@]12C`: the pIC50 in the assay on A549 [1] was 4.26; in the assay with A549 [2], 4.58. Further, the “Ratio IC50” value with A549 [3] worked out at 2.1.
As for `CC(=O)O[C@H]1C[C@@H]2C(=CC[C@@H]3[C@@]2(C)C(=O)C[C@]2(C)[C@@H]([C@@](C)(O)C(=O)/C=C/C(C)(C)OC(C)=O)[C@H](OC(C)=O)C[C@@]32C)C(C)(C)C1=O`, the pIC50 is 4.83 in the assay with A549 [1] and 5.58 with A549 [2]. In the assay with A549 [3], the “Ratio IC50” value is 5.5.
On to `CC(=O)OC(C)(C)/C=C/C(=O)[C@](C)(O)[C@H]1[C@H](O)C[C@@]2(C)[C@@H]3CC=C4[C@@H](Cc5sc(N)nc5C4(C)C)[C@]3(C)C(=O)C[C@]12C`, for which the pIC50 was 4.54 in the assay on A549 [1] and 4.94 in the assay on A549 [2]. For the same molecule, the “Ratio IC50” value with A549 [3] is 2.5.

Values taken from ChEMBL document CHEMBL2016559, “Synthesis and cytotoxic activity evaluation of dihydrocucurbitacin B and cucurbitacin B derivatives” (Bioorg Med Chem, 2012).
